These results are taken from ChEMBL document CHEMBL1152442, “Discovery of a new template for anticancer agents: 2'-deoxy-2'-fluoro-4'-selenoarabinofuranosyl-cytosine (2'-F-4'-seleno-ara-C)” (J Med Chem, 2009).

Common to all, as to format: functional, cell-based
One assay deals with SNU-638. In words: Cytotoxicity against human SNU638 cells by sulforhodamine B method. The essentials: (§1)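 Human tumour lines tested: colon HCT116, lung A549, stomach SNU638, breast T47D, prostate PC-3 and leukaemia K562. Growth was read out by sulforhodamine B protein staining.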
A general note: In SRB staining, fixed cells bind dye roughly in proportion to their protein.

For the next assay, the system named is PC-3. In words: Cytotoxicity against human PC3 cells by sulforhodamine B method. The essentials:
as §1

The next assay concerns HCT-116. In words: Cytotoxicity against human HCT116 cells by sulforhodamine B method. The essentials: as §1
A further assay relates to K562. In words: Cytotoxicity against human K562 cells by sulforhodamine B method. Put shortly: as §1
The next assay relates to T47D. In words: Cytotoxicity against human T47D cells by sulforhodamine B method. The essentials:
as §1

The next assay relates to A549. In words: Cytotoxicity against human A549 cells by sulforhodamine B method. Put shortly:
as §1

Structures are written as SMILES. Where only a bound is given, the exact number is not on record here.

With `Nc1ccn([C@@H]2[Se][C@H](CO)[C@@H](O)[C@@H]2F)c(=O)n1`, the IC50 (usually the concentration at which inhibition is half-maximal) with SNU-638 is 0.14 µM; in the assay on PC-3, 0.58 µM; in the assay with HCT-116, 1.1 µM; in the assay with K562 it was 0.63 µM; in the assay on T47D, 0.79 µM; with A549, 0.47 µM.

In the case of `O=c1ccn([C@@H]2[Se][C@H](CO)[C@@H](O)[C@@H]2F)c(=O)[nH]1`, the IC50 in the assay with SNU-638, with PC-3, with HCT-116, in the assay on K562, in the assay on T47D and in the assay with A549 was over 100 µM each time.

Turning to `Nc1ccn([C@@H]2[Se][C@H](CO)[C@@H](O)[C@@H]2O)c(=O)n1`, the IC50 in the assay on SNU-638 is 4.72 µM; in the assay with HCT-116, 7.13 µM; in the assay with K562, 86.6 µM; in the assay with A549, 8.83 µM.

Consider `O=c1ccn([C@@H]2[Se][C@H](CO)[C@@H](O)[C@@H]2O)c(=O)[nH]1`, for which the IC50 in the assay on SNU-638, in the assay with PC-3, in the assay on HCT-116, in the assay on K562, in the assay on T47D and in the assay on A549 was over 100 µM each time.

As for `Nc1ccn([C@@H]2O[C@H](CO)[C@@H](O)[C@@H]2O)c(=O)n1` [CYTARABINE], the IC50 in the assay with SNU-638 was 0.15 µM; with PC-3 it was 55.9 µM; with HCT-116, 5.3 µM; in the assay with K562, 0.05 µM; in the assay on T47D, 2.7 µM; in the assay with A549, 1.9 µM.

As for `Nc1ccn([C@@H]2O[C@H](CO)[C@@H](O)C2(F)F)c(=O)n1` [GEMCITABINE], the IC50 with PC-3 came to 0.04 µM; in the assay on HCT-116, 0.005 µM; in the assay with A549, 0.09 µM.
